The text below walks through data of ChEMBL document CHEMBL1914320, “C4-alkylthiols with activity against Moraxella catarrhalis and Mycobacterium tuberculosis” (Bioorg Med Chem, 2011).

The test system of data set [1] is Escherichia coli. Kind of data set: Antibacterial activity against non-beta-lactamase producing Escherichia coli ATCC 25922 after 48 hrs by microdilution broth method. It is filed as functional, organism-based. In short, it runs like this: (§1)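 Broth microdilution followed CLSI guidelines. Compound was dissolved in 95% ethanol, diluted at least 10-fold into Mueller-Hinton broth, then serially two-fold diluted from 500 to 15.6 μg/mL. Actively growing culture was added at 5 × 10^5 cells/mL. Plates ran 48 h at 37 °C, scored for visible growth at 24 and 48 h. MIC was the lowest concentration without growth. For MBC, 10 μL from each clear well was plated on MH agar. Controls were ethanol and penicillin. Triplicate.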

The test system of data set [2] is Moraxella catarrhalis. Kind of data set: Antibacterial activity against beta-lactamase producing Moraxella catarrhalis isolate 6 at 10 ug/disc after overnight incubation by disc diffusion assay in presence of 1 mol equiv of glutathione. The data set is classed as functional. A general note: In agar diffusion tests the substance spreads into inoculated agar from a disc or well.

The test system of data set [3] is Moraxella catarrhalis. The data set can be described thus: Antibacterial activity against beta-lactamase producing Moraxella catarrhalis isolate 2 at 10 ug/disc after overnight incubation by disc diffusion assay. To be noted: read-out: IZ. It is filed as functional. Put shortly:
(§2)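 Isolates were held at −80 °C. Five colonies were suspended in Mueller-Hinton broth to a 0.5 McFarland density and swabbed onto MH agar. Discs carried 10 μg compound, applied in methanol and dried at room temperature. Plates were incubated overnight at 37 °C, and the zone of inhibition was measured in mm from the disc edge. Controls were methanol-only and penicillin discs. Run blinded, in triplicate.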

The test system of data set [4] is Escherichia coli. Kind of data set: Antibacterial activity against non-beta-lactamase producing Escherichia coli ATCC 25922 at 10 ug/disc after overnight incubation by disc diffusion assay. The data set is classed as functional, organism-based. Put shortly:
as §2

The test system of data set [5] is Pseudomonas aeruginosa. Kind of data set: Antibacterial activity against non-beta-lactamase producing Pseudomonas aeruginosa ATCC 27853 at 10 ug/disc after overnight incubation by disc diffusion assay. The data set is classed as functional, organism-based. Put shortly:
as §2

In data set [6] the test system is Moraxella catarrhalis. The data set can be described thus: Antibacterial activity against beta-lactamase producing Moraxella catarrhalis isolate 2 at 10 ug/disc after overnight incubation by disc diffusion assay in presence of 1 mol equiv of glutathione. It is filed as functional. Conditions: read-out: IZ.
For data set [7], the system named is Moraxella catarrhalis. The data set can be described thus: Antibacterial activity against beta-lactamase producing Moraxella catarrhalis isolate 1 at 10 ug/disc after overnight incubation by disc diffusion assay in presence of 1 mol equiv of glutathione. It is filed as functional.
Data set [8] concerns Moraxella catarrhalis. The data set can be described thus: Antibacterial activity against beta-lactamase producing Moraxella catarrhalis isolate 4 after 48 hrs incubation by microdilution broth method. The data set is classed as functional. Conditions: isolate 4, 48 h. Put shortly:
as §1
(In general: Broth dilution looks for growth in wells or tubes with falling amounts of substance.)

Data set [9] concerns Moraxella catarrhalis. Kind of data set: Antibacterial activity against beta-lactamase producing Moraxella catarrhalis isolate 2 after 48 hrs incubation by microdilution broth method. The data set is classed as functional. Conditions: isolate 2, 48 h. Put shortly: as §1
The test system of data set [10] is Moraxella catarrhalis. Kind of data set: Antibacterial activity against beta-lactamase producing Moraxella catarrhalis isolate 1 after 48 hrs incubation by microdilution broth method. The data set is classed as functional. To be noted: isolate 1, 48 h. Put shortly: as §1
Data set [11] relates to Enterococcus faecalis. The data set can be described thus: Antibacterial activity against non-beta-lactamase producing Enterococcus faecalis ATCC 29212 at 10 ug/disc after overnight incubation by disc diffusion assay. It is filed as functional, organism-based. In short, it runs like this: as §2
The test system of data set [12] is Moraxella catarrhalis. The data set can be described thus: Antibacterial activity against beta-lactamase producing Moraxella catarrhalis isolate 6 at 10 ug/disc after overnight incubation by disc diffusion assay. It is filed as functional. In short, it runs like this: as §2
The test system of data set [13] is Moraxella catarrhalis. Kind of data set: Antibacterial activity against beta-lactamase producing Moraxella catarrhalis isolate 5 at 10 ug/disc after overnight incubation by disc diffusion assay. It is filed as functional. To be noted: read-out: IZ. Put shortly:
as §2

Data set [14] relates to Moraxella catarrhalis. The data set can be described thus: Antibacterial activity against beta-lactamase producing Moraxella catarrhalis isolate 3 at 10 ug/disc after overnight incubation by disc diffusion assay in presence of 1 mol equiv of glutathione. It is filed as functional.
Data set [15] relates to Moraxella catarrhalis. The data set can be described thus: Antibacterial activity against beta-lactamase producing Moraxella catarrhalis isolate 3 at 10 ug/disc after overnight incubation by disc diffusion assay. It is filed as functional. In short, it runs like this:
as §2

For data set [16], the system named is Moraxella catarrhalis. Kind of data set: Antibacterial activity against beta-lactamase producing Moraxella catarrhalis isolate 3 after 48 hrs incubation by microdilution broth method. The data set is classed as functional. Conditions: isolate 3, 48 h. In short, it runs like this: as §1
Data set [17] deals with Mycobacterium tuberculosis. The data set can be described thus: Antimycobacterial activity against wild type Mycobacterium tuberculosis H37Rv by Alamar blue assay. It is filed as functional. For orientation: Resazurin is reduced to fluorescent resorufin, in cell work by metabolically active cells.
The test system of data set [18] is Moraxella catarrhalis. The data set can be described thus: Antibacterial activity against beta-lactamase producing Moraxella catarrhalis isolate 5 after 48 hrs incubation by microdilution broth method. It is filed as functional. Conditions: isolate 5, 48 h. Put shortly:
as §1

Data set [19] deals with Staphylococcus aureus. Kind of data set: Antibacterial activity against non-beta-lactamase producing Staphylococcus aureus ATCC 25923 at 10 ug/disc after overnight incubation by disc diffusion assay. It is filed as functional, organism-based. Put shortly: as §2
In data set [20] the test system is Pseudomonas aeruginosa. The data set can be described thus: Antibacterial activity against non-beta-lactamase producing Pseudomonas aeruginosa ATCC 27853 after 48 hrs by microdilution broth method. It is filed as functional, organism-based. Put shortly: as §1
Data set [21] deals with Moraxella catarrhalis. The data set can be described thus: Antibacterial activity against beta-lactamase producing Moraxella catarrhalis isolate 1 at 10 ug/disc after overnight incubation by disc diffusion assay. The data set is classed as functional. In short, it runs like this: as §2
The test system of data set [22] is Moraxella catarrhalis. The data set can be described thus: Antibacterial activity against beta-lactamase producing Moraxella catarrhalis isolate 4 at 10 ug/disc after overnight incubation by disc diffusion assay in presence of 1 mol equiv of glutathione. It is filed as functional.
Data set [23] concerns Moraxella catarrhalis. Kind of data set: Antibacterial activity against beta-lactamase producing Moraxella catarrhalis isolate 5 at 10 ug/disc after overnight incubation by disc diffusion assay in presence of 1 mol equiv of glutathione. Conditions: read-out: IZ. It is filed as functional.
Data set [24] deals with Enterococcus faecalis. Kind of data set: Antibacterial activity against non-beta-lactamase producing Enterococcus faecalis ATCC 29212 after 48 hrs by microdilution broth method. The data set is classed as functional, organism-based. In short, it runs like this:
as §1

Data set [25] has as its system Staphylococcus aureus. Kind of data set: Antibacterial activity against non-beta-lactamase producing Staphylococcus aureus ATCC 25923 after 48 hrs by microdilution broth method. The data set is classed as functional, organism-based. In short, it runs like this:
as §1

The subject of data set [26] is Moraxella catarrhalis. Kind of data set: Antibacterial activity against beta-lactamase producing Moraxella catarrhalis isolate 6 after 48 hrs incubation by microdilution broth method. The data set is classed as functional. Conditions: isolate 6, 48 h. In short, it runs like this:
as §1

Data set [27] has as its system Moraxella catarrhalis. Kind of data set: Antibacterial activity against beta-lactamase producing Moraxella catarrhalis isolate 4 at 10 ug/disc after overnight incubation by disc diffusion assay. It is filed as functional. Put shortly: as §2
The nature of data set [28]: Chemical stability of the compound assessed as compound degradation after 48 hrs by NMR analysis. It is filed as physicochemical. To be noted: read-out: Drug metabolism.

Each structure is given as a SMILES string. Values after ≈ are worked out from the molar mass of the structure shown. Active and inactive are the calls of the source. Some results are limits rather than exact numbers.

Broadly, the MBC is the smallest concentration meeting the test's criterion for killing.

For the compound `O=C1CC(Sc2ccc(O)cc2)N1S(=O)(=O)O` (racemic), the outcome in [1], in [4], in data set [5], in [11], in data set [19] and in data set [20] was inactive. In addition, the result in [24] and in data set [25] was inactive. The zone of inhibition at 10 µg/disc worked out at 8 mm in data set [2] (read-out: IZ); 9 mm in data set [3]; 7 mm in [6]; 9 mm in [7] (read-out: IZ); 8 mm in data set [12] (read-out: IZ); 9 mm in [13]. Besides, the zone of inhibition at 10 µg/disc in [14] (read-out: IZ) came to 7 mm; in data set [15] (read-out: IZ), 7 mm; in data set [21] (read-out: IZ) it was 13 mm; in [22] (read-out: IZ), 7 mm; in data set [23], 8 mm; in [27] (read-out: IZ) it was 8 mm. For the same compound, the MBC in [8] was less than 15.6 µg/mL; in [9], less than 15.6 µg/mL; in [10] it was more than 500 µg/mL; in data set [16], less than 15.6 µg/mL; in data set [17] it was more than 200 µg/mL; in data set [18] it was less than 15.6 µg/mL. This compound also registered an MBC in data set [26] of less than 15.6 µg/mL.

As to `CCOC(=O)C/N=C\C(CC)(CC)SSC(C=O)(CC)CC`, the result in [1], in [4], in data set [5], in [11], in data set [19] and in [20] was inactive. The result in data set [24] and in data set [25] was inactive. Besides, in data set [28], the degraded at 48 h was determined as 10%.

As to `CCC(C=O)(CC)SSC(/C=N\CC(=O)OC)(CC)CC`, the outcome in data set [1], in [4], in [5], in [11], in [19] and in data set [20] was inactive. Besides, the outcome in data set [24] and in data set [25] was inactive. In addition, in data set [28], the degraded at 48 h was 10%.

On to `CCC(C=O)(CC)SSC(CC)(CC)C1C(OC)C(=O)N1CC(=O)OC` (racemic), for which the result in [1], in data set [4], in data set [5], in [11], in [19] and in data set [20] was inactive. The outcome in [24] and in [25] was inactive. Besides, the “inhibition zone (IZ)” value in data set [2], in data set [7], in data set [12], in data set [14], in data set [15] and in data set [21] was “inactive” in each case. The “inhibition zone (IZ)” value in data set [22] and in data set [27] was “inactive” in each case. Further, the zone of inhibition at 10 µg/disc in data set [3] turned out to be 10 mm; in data set [6] it was 7 mm; in data set [13], 7 mm; in data set [23], 7 mm. Besides, the MBC in data set [8] is less than 15.6 µg/mL; in data set [9], more than 500 µg/mL; in [10], more than 500 µg/mL; in data set [16], less than 15.6 µg/mL; in [17], 200 µg/mL (≈ 493 µM); in data set [18] it was less than 15.6 µg/mL. In data set [26], this compound came in with an MBC of less than 15.6 µg/mL.
